From ChEMBL document CHEMBL3826888, “New naphthalene derivatives and isoquinoline alkaloids from Ancistrocladus cochinchinensis with their anti-proliferative activity on human cancer cells” (Bioorg Med Chem Lett, 2016)
pIC50: −log10 of the molar value. Converted amounts (≈) assume the structure as drawn.

What was measured:
[1] = Antiproliferative activity against human HL60 cells assessed as cell death at 20 ug/ml after 3 days by sulforhodamine B assay relative to control; assay type: functional, HL-60
Method in brief: (§1)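 Human cancer cell lines HL-60 (promyelocytic leukemia), LU-1 (lung carcinoma) and SK-MEL-2 (melanoma) were screened by sulforhodamine B assay, with each sample at a single concentration of 20 µg/mL. The read-out was percentage cell death; samples giving over 50% death went on to dose-response testing. Ellipticine was the positive control throughout.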

SK-MEL-2 [2] = experiment: Antiproliferative activity against human SK-MEL-2 cells assessed as cell death at 20 ug/ml after 3 days by sulforhodamine B assay relative to control; assay type: functional; method in brief: as §1
Lu1 [3] = experiment: Antiproliferative activity against human Lu1 cells assessed as cell death at 20 ug/ml after 3 days by sulforhodamine B assay relative to control; assay type: functional; method in brief: as §1
[4] = tested on: Trypanosoma brucei brucei; experiment: Antitrypanosomal activity against Trypanosoma brucei brucei TC221; assay type: functional, organism-based
[5] = Antiproliferative activity against human HL60 cells after 3 days by sulforhodamine B assay relative to control; assay type: functional, cell-based; conditions: HL-60, 72 h
Method in brief: (§2)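 SRB cell-proliferation assay on human cancer cell lines. Each sample was first screened at a single concentration of 20 µg/mL. Samples causing over 50% cell death then went to a dose-dependent study to derive IC50 in µg/mL. Ellipticine served as positive control throughout.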

SK-MEL-2 [6] = experiment: Antiproliferative activity against human SK-MEL-2 cells after 3 days by sulforhodamine B assay relative to control; assay type: functional, cell-based; conditions: SK-MEL-2, 72 h; method in brief: as §2
Lu1 [7] = experiment: Antiproliferative activity against human Lu1 cells after 3 days by sulforhodamine B assay relative to control; assay type: functional, cell-based; conditions: Lu1, 72 h; method in brief: as §2
Plasmodium falciparum [8] = experiment: Antiparasitic activity against Plasmodium falciparum NF54 after 48 hrs by [3H]-hypoxanthine incorporation assay; assay type: functional, organism-based
Plasmodium falciparum [9] = experiment: Antiparasitic activity against Plasmodium falciparum K1; assay type: functional, organism-based

Row | SMILES | Activity [1] [%] | Activity (SK-MEL-2 [2]) [%] | Activity (Lu1 [3]) [%] | also measured
1 | COc1cc(O)ccc1O[C@@H]1O[C@H](COC(=O)c2cc(OC)c(O)c(OC)c2)[C@@H](O)[C@H](O)[C@H]1O | <50 | <50 | <50 | –
2 | COc1cc([C@H]2OC[C@H]3[C@@H]2CO[C@H]3c2cc(OC)c(O[C@@H]3O[C@H](CO)[C@@H](O)[C@H](O)[C@H]3O)c(OC)c2)cc(OC)c1O | <50 | <50 | <50 | –
3 | COc1cc(C)cc2ccc(-c3ccc4c(c3O)[C@@H](C)N[C@H](C)C4)c(O)c12 | – | – | – | EC50 [4]: 2.6 nmol/mL
4 | COc1cc(O[C@@H]2O[C@H](CO)[C@@H](O)[C@H](O)[C@H]2O)cc2cc(CO)nc(C)c12 | <50 | <50 | <50 | –
5 | COc1cc(O)cc2cc(CO)nc(C)c12 | <50 | <50 | <50 | –
6 | COc1cc(O)c(-c2c(C)cc(OC)c3c(OC)cccc23)c2c1[C@@H](C)N[C@@H](C)C2 | >50 | >50 | >50 | IC50 [5]: 5 µg/mL (≈ 12.3 µM); IC50 (SK-MEL-2 [6]): 6.8 µg/mL (≈ 16.7 µM); IC50 (Lu1 [7]): 6.5 µg/mL (≈ 16 µM)
7 | COc1cccc2c(-c3ccc4c(c3O)[C@@H](C)N[C@H](C)C4)c(C)c(-c3c(C)c(-c4ccc5c(c4O)[C@@H](C)N[C@H](C)C5)c4cccc(OC)c4c3O)c(O)c12 | – | – | – | pIC50 (Plasmodium falciparum [8]): 8.85
8 | Cc1cc(O)c2c(c1)[C@H](O[C@@H]1O[C@H](CO[C@@H]3O[C@H](CO)[C@@H](O)[C@H](O)[C@H]3O)[C@@H](O)[C@H](O)[C@H]1O)CCC2=O | <50 | <50 | <50 | –
9 | Cc1cc(O[C@@H]2O[C@H](CO[C@@H]3OC[C@](O)(CO)[C@H]3O)[C@@H](O)[C@H](O)[C@H]2O)c2c(O)cccc2c1 | <50 | <50 | <50 | –
10 | COc1cc(O)c(-c2c(C)cc(O)c3c(OC)cccc23)c2c1[C@@H](C)N(C)[C@@H](C)C2 | – | – | – | pIC50 (Plasmodium falciparum [9]; Plasmodium falciparum, K1): 7.10
11 | COc1cc(O)c2c(c1-c1c(C)cc(OC)c3c(OC)cccc13)C[C@H](C)N[C@H]2C (stereo in doubt; form 1) | – | – | – | pIC50 (Plasmodium falciparum [9]): 7.15
12 | COc1cc(O)c2c(c1-c1c(C)cc(OC)c3c(OC)cccc13)C[C@H](C)N[C@H]2C (stereo in doubt; form 2) | – | – | – | pIC50 (Plasmodium falciparum [9]): 7.52
13 | COc1cccc2c(-c3ccc4c(c3O)[C@@H](C)N[C@H](C)C4)c(C)cc(OC)c12 [DIONCOPHYLLINE A] | – | – | – | EC50 [4]: 3.4 nmol/mL
14 | COc1cc(C)c(-c2ccc(O)c3c2C[C@@H](C)N[C@@H]3C)c2cccc(O)c12 [DIONCOPHYLLINE C] | – | – | – | EC50 [4]: 4.2 nmol/mL
